ChEMBL document CHEMBL2176966, “Discovery of 6,7-dihydro-5H-pyrrolo[2,3-a]pyrimidines as orally available G protein-coupled receptor 119 agonists” (J Med Chem, 2012)
pIC50: −log10 of the molar value. In brackets after ≈: the same amount, converted by molar mass. Activity calls are given as the source filed them. The rule behind the calls is not given here.

Legend:
Mus musculus [1] = assay: Increase in GIP level in GPR119 transgenic wild type mouse at 30 mg/kg, po after 60 mins by ELISA relative to control; type: functional
Summary of the method: (§1)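 Overnight-fasted wild-type or GPR119 knockout mice were given vehicle (0.5% HPMC/0.1% Tween80) or 30 mg/kg orally at 10 mL/kg. Cardiac blood was drawn 60 min post-dose under isoflurane into chilled K2-EDTA with DPP-4 inhibitor and aprotinin (250 KIU/mL). Plasma was prepared at 4 °C and held at −80 °C. Total GIP was measured by ELISA; n = 10.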

Mus musculus [2] = assay: Increase in PYY level in GPR119 knockout mouse at 30 mg/kg, po after 60 mins; type: functional, organism-based; design: dose 30 mg/kg
Summary of the method: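 Wild-type and GPR119 knockout mice, fasted overnight, were dosed by oral gavage (30 mg/kg, 10 mL/kg, 0.5% HPMC/0.1% Tween80 vehicle). Plasma was obtained from cardiac blood at 60 min in chilled K2-EDTA containing DPP-4 inhibitor and aprotinin, then stored at −80 °C. Hormone levels were compared with vehicle; n = 8–10.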

Rattus norvegicus [3] = assay: Antihyperglycemic activity in Wistar rat assessed as glucose excursion curve at 10 mg/kg, po by glucose tolerance test; type: functional
Rattus norvegicus [4] = assay: Increase of glucose infusion rate in Wistar rat at 10 mg/kg, po; type: functional, organism-based; design: dose 10 mg/kg
Summary of the method: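 Catheterized male Wistar rats (300–350 g, jugular and femoral lines, one week recovery) were fasted overnight and gavaged with vehicle (n = 19) or compound (n = 8). After ~90 min, an IV glucose bolus over 15–30 s was followed by variable-rate glucose infusion. The infusion was adjusted to clamp plasma glucose at 190–210 mg/dL, and the required infusion rate was recorded. Serum glucose was measured by analyzer.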

[5] = Equilibrium solubility of the compound in fasted simulated intestinal fluid; type: physicochemical
Mus musculus [6] = assay: Increase in GLP-1 level in GPR119 knockout mouse at 30 mg/kg, po after 60 mins by electrochemiluminescence assay; type: functional, organism-based; design: dose 30 mg/kg
Summary of the method: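 Wild-type and GPR119 knockout mice, fasted overnight, received vehicle (0.5% HPMC/0.1% Tween80) or 30 mg/kg by oral gavage at 10 mL/kg. At 60 min, blood was taken by cardiac puncture under isoflurane into chilled K2-EDTA tubes with DPP-4 inhibitor and aprotinin (250 KIU/mL). Plasma was spun at 4 °C and stored at −80 °C. Total GLP-1 was measured by electrochemiluminescence immunoassay; n = 10.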

[7] = Volume of distribution at steady state in rat at 30 mg/kg; type: ADME, organism-based; design: dose 30 mg/kg; settings: in vivo, read-out: Vdss
Rattus norvegicus [8] = species: Rattus norvegicus; assay: Potentiation of 3 mM of glucose-induced insulin secretion in rat islet at 0.3 uM
Mus musculus [9] = assay: Increase in GIP level in GPR119 knockout mouse at 30 mg/kg, po after 60 mins by ELISA relative to control; type: functional, organism-based; design: dose 30 mg/kg; summary of the method: as §1
Rattus norvegicus [10] = assay: Increase of C-peptide level in Wistar rat at 10 mg/kg, po up to 5 mins; type: functional, organism-based; design: dose 10 mg/kg
Summary of the method: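 Male Wistar rats (300–350 g) with jugular and femoral vein catheters, one week post-surgery, fasted overnight. Randomized to vehicle (n = 19) or oral compound (n = 8). About 90 min after gavage, a hyperglycemic clamp was started: a glucose bolus into the femoral vein, then variable-rate infusion holding glucose at 190–210 mg/dL. Serum C-peptide was measured by RIA, first phase 0–5 min and second phase 10–90 min.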

Rattus norvegicus [11] = assay: Dose normalized AUC (0 to 24 hrs) in rat at 30 mg/kg; type: ADME, organism-based; design: dose 30 mg/kg; settings: in vivo
Cytochrome P450 2C9 = Cytochrome P450 2C9 (Homo sapiens, UniProt P11712); assay: Inhibition of CYP2C9; type: ADME
[12] = Half life in mouse at 30 mg/kg; type: ADME, organism-based; design: dose 30 mg/kg; settings: in vivo
Mus musculus [13] = assay: Dose normalized AUC (0 to 24 hrs) in mouse at 30 mg/kg; type: ADME, organism-based; design: dose 30 mg/kg; settings: in vivo

Chain of Cytochrome P450 2C9 (P11712 whole entry): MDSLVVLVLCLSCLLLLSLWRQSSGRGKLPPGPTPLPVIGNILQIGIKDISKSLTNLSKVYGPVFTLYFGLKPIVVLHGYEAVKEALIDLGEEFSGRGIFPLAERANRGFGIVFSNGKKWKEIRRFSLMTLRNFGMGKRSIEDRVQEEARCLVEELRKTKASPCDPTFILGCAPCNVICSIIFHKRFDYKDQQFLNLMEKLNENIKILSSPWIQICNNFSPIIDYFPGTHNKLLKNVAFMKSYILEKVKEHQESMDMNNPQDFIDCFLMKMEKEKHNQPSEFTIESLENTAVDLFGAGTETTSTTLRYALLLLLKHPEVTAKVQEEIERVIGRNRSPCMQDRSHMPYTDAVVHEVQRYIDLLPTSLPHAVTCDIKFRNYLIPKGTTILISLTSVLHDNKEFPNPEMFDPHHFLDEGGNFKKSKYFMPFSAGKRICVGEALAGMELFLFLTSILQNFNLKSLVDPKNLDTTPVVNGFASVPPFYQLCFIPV

Q: What does the source list for `CC(C)OC(=O)N1CCC(Oc2ncnc3c2CCN3c2ccc(S(C)(=O)=O)cc2F)CC1`?
A: fold change (FC) (Mus musculus [1]): 2; Activity (Mus musculus [2]): inactive; Activity (Rattus norvegicus [3]): 43%; Activity (Rattus norvegicus [4]): Active; solubility thermodynamic [5]: 4 µg/mL (≈ 8.36 µM); Activity (Mus musculus [6]): inactive; Vd [7]: 1.5 L/kg; Activity (Rattus norvegicus [8]): inactive; Activity (Mus musculus [9]): inactive; Activity (Rattus norvegicus [10]): Active; AUC/dose (Rattus norvegicus [11]): 2.04 µg·h/mL; pIC50 (Cytochrome P450 2C9): 5.52; half-life [12]: 2.8 h; AUC/dose (Mus musculus [13]): 1.7 µg·h/mL
